Measurements as given in ChEMBL document CHEMBL1150767, “4-N-, 4-S-, and 4-O-chloroquine analogues: influence of side chain length and quinolyl nitrogen pKa on activity vs chloroquine resistant malaria” (J Med Chem, 2008).

Columns and labels:
Plasmodium falciparum [1] = experiment: Selectivity for chloroquine-resistant Plasmodium falciparum Dd2 over chloroquine-sensitive Plasmodium falciparum HB3 as IC50 ratio by SYBR green assay; assay type: functional
Plasmodium falciparum [2] = experiment: Selectivity for chloroquine-resistant Plasmodium falciparum FCB over chloroquine-sensitive Plasmodium falciparum GCO3 as IC50 ratio by SYBR green assay; assay type: functional
Plasmodium falciparum [3] = experiment: Antimalarial activity against chloroquine-sensitive Plasmodium falciparum HB3 after 72 hrs by SYBR green assay; assay type: functional, organism-based; conditions: HB3, 72 h
Method in brief: (§1)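 Sorbitol-synchronized P. falciparum cultures (>95% rings) at 0.5% parasitemia, 1% hematocrit final, exposed to drug dilutions in complete medium 72 h at 37°C; SYBR Green I added, 1 h at 37°C, fluorescence read at 530 nm (490 nm excitation). Each dilution in triplicate; IC50 averaged over at least two separate assays.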

Plasmodium falciparum [4] = experiment: Antimalarial activity against chloroquine-resistant Plasmodium falciparum Dd2 after 72 hrs by SYBR green assay; assay type: functional, organism-based; conditions: Dd2, 72 h; method in brief: as §1
Plasmodium falciparum [5] = experiment: Antimalarial activity against chloroquine-sensitive Plasmodium falciparum GCO3 after 72 hrs by SYBR green assay; assay type: functional, organism-based; conditions: GCO3, 72 h; method in brief: as §1
Plasmodium falciparum [6] = experiment: Antimalarial activity against chloroquine-resistant Plasmodium falciparum FCB after 72 hrs by SYBR green assay; assay type: functional, organism-based; method in brief: as §1
Plasmodium falciparum [7] = experiment: Antimalarial activity against chloroquine-sensitive Plasmodium falciparum NF54 by [3H]hypoxanthine uptake; assay type: functional, organism-based
Plasmodium falciparum [8] = experiment: Selectivity for chloroquine-resistant Plasmodium falciparum K1 over chloroquine-sensitive Plasmodium falciparum NF54 as IC50 ratio by [3H]hypoxanthine uptake; assay type: functional
Plasmodium falciparum [9] = experiment: Selectivity for chloroquine-resistant Plasmodium falciparum Indochina I over chloroquine-sensitive Plasmodium falciparum Haiti 135 as IC50 ratio by [3H]hypoxanthine uptake; assay type: functional
Plasmodium falciparum [10] = experiment: Drug accumulation in digestive vacuole of chloroquine-resistant Plasmodium falciparum assessed as vacuolar accumulation ratio at pH 5.2; assay type: ADME, organism-based
Method in brief: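 Calculated with the Henderson–Hasselbach equation from compound pKa values, taking cytosolic pH 7.4 and DV pH 5.2 for CQR parasites. Experimental pKa came from titrating 10 mM drug in water with 0.1 M NaOH at room temperature, using second-derivative inflection points, three determinations averaged.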

[11] = Binding affinity to mu dimeric heme in aqueous solution at pH 7.5
Method in brief: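 Hemin first converted to μ-oxo dimer in mild alkaline solution, then titrated to pH 7.5 with Hepes buffer. Heme titrated with increasing drug (0 – 50 μM); absorbance at 402 nm recorded after each addition. Solvent-only titration served as control. Ka derived from ΔAbs402 plots by Scatchard analysis.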

[12] = Inhibition of haemozoin formation at pH 5.6 after 18 hrs; assay type: functional
Method in brief: (§2)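 Cell-free β-hematin formation in 1 mL containing lecithin (2 μg/ml final), hematin (100 μM final), 0.1 M HCl, propionate buffer at stated pH, and drug (0-1000 μM). Triplicates shaken at 37°C for 18 h. Pellets washed with pH 9.0 bicarbonate to remove uncrystallized heme, dried, dissolved in 0.1 M NaOH, and quantified by absorbance at 402 nm against a heme calibration curve.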

Plasmodium falciparum [13] = experiment: Drug accumulation in digestive vacuole of chloroquine-sensitive Plasmodium falciparum assessed as vacuolar accumulation ratio at pH 5.6; assay type: ADME, organism-based
Method in brief: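 Calculated, not measured: Henderson–Hasselbach equation with cytosolic pH 7.4 and digestive vacuole pH 5.6 (CQS), using experimental pKa values.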

[14] = Inhibition of haemozoin formation at pH 5.2 after 18 hrs; assay type: functional; method in brief: as §2
Plasmodium falciparum [15] = experiment: Antimalarial activity against chloroquine-resistant Plasmodium falciparum K1 by [3H]hypoxanthine uptake; assay type: functional, organism-based

SMILES	Ratio IC50 (Plasmodium falciparum [1])	Ratio IC50 (Plasmodium falciparum [2])	IC50 (Plasmodium falciparum [3]) [nM]	IC50 (Plasmodium falciparum [4]) [nM]	IC50 (Plasmodium falciparum [5]) [nM]	IC50 (Plasmodium falciparum [6]) [nM]	IC50 (Plasmodium falciparum [7]) [nM]	Ratio IC50 (Plasmodium falciparum [8])	Ratio IC50 (Plasmodium falciparum [9])	Activity (Plasmodium falciparum [10])	Ka [11]	logKA [11]	IC50 [12] [µM]	Activity (Plasmodium falciparum [13])	IC50 [14] [µM]	IC50 (Plasmodium falciparum [15]) [nM]
CCNCCCCNc1ccnc2cc(Cl)ccc12	36.1	32.8	18	649	26	854										
CCN(CC)CCNc1ccnc2cc(Cl)ccc12	2	2.3	13	26	13	30	21	2.33	0.714							
CCN(CC)CCCCC(CCCCN(CC)CC)Oc1ccnc2cc(Cl)ccc12	4.31	13.4	73	316	45	604										
CCN(CC)CCCCNc1ccnc2cc(Cl)ccc12	16.6	3.69	12	199	49	181			10.2	23000	1.65 ×10⁵ /M	5.2	12	3700	24	
CCN(CC)CCCCCOc1ccnc2cc(Cl)ccc12	0.54	0.624	1870	1010	1490	930										
CCN(CC)CCCC(CCCN(CC)CC)Oc1ccnc2cc(Cl)ccc12	4.35	4.75	94	409	74	352				79000	3.47 ×10⁴ /M	4.5	687	5000	199	
CCN(CC)CCCCCCNc1ccnc2cc(Cl)ccc12	0.876	6.38	97	85	16	102			11.2							
CCN(CC)CCCCCNc1ccnc2cc(Cl)ccc12	12.3	7.17	29	357	66	509			9.67							
CCN(CC)CCCCCCSc1ccnc2cc(Cl)ccc12	0.683	0.742	6020	4110	4450	3300										
CCNCCCCCNc1ccnc2cc(Cl)ccc12	37.4	20.5	21	786	62	1270										
CCN(CC)CCCC(C)Nc1ccnc2cc(Cl)ccc12 (stereo unspecified) [CHLOROQUINE]										23000			16	3700	35	
CCN(CC)CCOc1ccnc2cc(Cl)ccc12	0.788	0.96	5800	4570	5290	5080										
CCNCCCNc1ccnc2cc(Cl)ccc12	16.4	4.25	7	115	20	85	15	24.3								365
CCN(CC)CCCCOc1ccnc2cc(Cl)ccc12	0.404	0.663	2920	1180	1660	1100				190	8.82 ×10⁴ /M	5	> 1000	67	> 1000	
CCN(CC)CCCNc1ccnc2cc(Cl)ccc12	4.33	4.14		26	7	29	18	3.33	1.2							60
CCN(CC)CCCSc1ccnc2cc(Cl)ccc12	0.475	0.465	5600	2660	3460	1610										
CCN(CC)CCCCCSc1ccnc2cc(Cl)ccc12	0.464	0.506	2330	1080	1610	814										
CCN(CC)CCCOc1ccnc2cc(Cl)ccc12	0.549	0.996	5100	2800	2340	2330										
CCN(CC)CCSc1ccnc2cc(Cl)ccc12	0.577	1.04	9530	5500	5740	6020										
CCN(CC)CCCCCCOc1ccnc2cc(Cl)ccc12	1.36	0.524	3060	4160	2270	1190										
CCN(CC)CC(CN(CC)CC)Oc1ccnc2cc(Cl)ccc12	0.866	1.7	1490	1290	2250	3830										
CCN(CC)CCCCSc1ccnc2cc(Cl)ccc12	0.601	0.622	7390	4440	5630	3500				170	8.22 ×10⁴ /M	4.9	155	64	216	
CCNCCNc1ccnc2cc(Cl)ccc12	6.75	7.42	12	81	12	89	21	1.25								133
CCNCCCCCCNc1ccnc2cc(Cl)ccc12	31.3	10	19	982	52	987										
